Test results from ChEMBL document CHEMBL4732162, “Design, synthesis and evaluation of novel ErbB/HDAC multitargeted inhibitors with selectivity in EGFR mutant cell lines” (Eur J Med Chem, 2021).
The source made the active and inactive calls. The rule behind the calls is not given here.

Tests used:
[1] = tested on: A-431; assay: Antiproliferative activity against human A431 cells incubated for 72 hrs by MTT assay; type: functional, cell-based; conditions: A-431, 72 h
[2] = tested on: L02; assay: cytotoxicity against human HL-7702 cells assessed as reduction of cell viability incubated for 72 hrs by MTT assay; type: ADME, cell-based; conditions: L02, 72 h
[3] = target: Epidermal growth factor receptor (Homo sapiens, UniProt P00533, L858R); assay: Inhibition of EGFR L858R (unknown origin) by mobility shift assay
Chain of Epidermal growth factor receptor (Homo sapiens, UniProt P00533, L858R) (P00533 25-1210 L858R limits assumed): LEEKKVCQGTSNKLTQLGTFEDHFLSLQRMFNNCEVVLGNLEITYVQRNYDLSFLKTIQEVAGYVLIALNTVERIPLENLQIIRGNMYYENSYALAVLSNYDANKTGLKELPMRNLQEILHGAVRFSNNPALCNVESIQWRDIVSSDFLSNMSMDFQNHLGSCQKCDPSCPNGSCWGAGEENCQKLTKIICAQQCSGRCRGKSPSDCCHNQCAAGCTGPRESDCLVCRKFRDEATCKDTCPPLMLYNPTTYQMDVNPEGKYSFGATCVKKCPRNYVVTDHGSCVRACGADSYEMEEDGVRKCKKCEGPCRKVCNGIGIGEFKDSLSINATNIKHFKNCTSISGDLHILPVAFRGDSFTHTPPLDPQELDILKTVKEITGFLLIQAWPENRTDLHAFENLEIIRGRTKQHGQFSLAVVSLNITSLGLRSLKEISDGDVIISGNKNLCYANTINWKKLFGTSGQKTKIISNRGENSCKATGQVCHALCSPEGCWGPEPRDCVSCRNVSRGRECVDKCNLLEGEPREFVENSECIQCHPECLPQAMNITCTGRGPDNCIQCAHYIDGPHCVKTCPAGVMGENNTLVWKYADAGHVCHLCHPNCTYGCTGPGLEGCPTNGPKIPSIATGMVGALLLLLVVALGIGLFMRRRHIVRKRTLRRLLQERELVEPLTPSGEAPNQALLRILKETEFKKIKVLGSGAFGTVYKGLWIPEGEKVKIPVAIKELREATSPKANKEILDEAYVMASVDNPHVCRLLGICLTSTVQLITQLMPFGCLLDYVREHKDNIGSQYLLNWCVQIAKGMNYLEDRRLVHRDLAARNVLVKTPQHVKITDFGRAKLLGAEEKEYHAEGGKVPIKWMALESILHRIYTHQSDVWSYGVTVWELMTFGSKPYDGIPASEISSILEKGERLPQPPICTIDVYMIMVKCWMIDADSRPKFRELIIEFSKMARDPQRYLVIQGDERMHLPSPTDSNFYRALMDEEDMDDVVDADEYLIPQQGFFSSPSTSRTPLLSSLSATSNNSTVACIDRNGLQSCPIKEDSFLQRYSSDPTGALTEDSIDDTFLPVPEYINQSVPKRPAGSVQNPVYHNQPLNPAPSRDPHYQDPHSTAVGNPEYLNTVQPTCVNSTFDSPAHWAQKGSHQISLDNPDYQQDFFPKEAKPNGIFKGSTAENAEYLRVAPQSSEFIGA

[4] = target: Epidermal growth factor receptor (Homo sapiens, UniProt P00533, L858R/T790M); assay: Inhibition of EGFR L858R/T790M (unknown origin) by mobility shift assay
Chain of Epidermal growth factor receptor (Homo sapiens, UniProt P00533, L858R/T790M) (P00533 25-1210 T790M/L858R limits assumed): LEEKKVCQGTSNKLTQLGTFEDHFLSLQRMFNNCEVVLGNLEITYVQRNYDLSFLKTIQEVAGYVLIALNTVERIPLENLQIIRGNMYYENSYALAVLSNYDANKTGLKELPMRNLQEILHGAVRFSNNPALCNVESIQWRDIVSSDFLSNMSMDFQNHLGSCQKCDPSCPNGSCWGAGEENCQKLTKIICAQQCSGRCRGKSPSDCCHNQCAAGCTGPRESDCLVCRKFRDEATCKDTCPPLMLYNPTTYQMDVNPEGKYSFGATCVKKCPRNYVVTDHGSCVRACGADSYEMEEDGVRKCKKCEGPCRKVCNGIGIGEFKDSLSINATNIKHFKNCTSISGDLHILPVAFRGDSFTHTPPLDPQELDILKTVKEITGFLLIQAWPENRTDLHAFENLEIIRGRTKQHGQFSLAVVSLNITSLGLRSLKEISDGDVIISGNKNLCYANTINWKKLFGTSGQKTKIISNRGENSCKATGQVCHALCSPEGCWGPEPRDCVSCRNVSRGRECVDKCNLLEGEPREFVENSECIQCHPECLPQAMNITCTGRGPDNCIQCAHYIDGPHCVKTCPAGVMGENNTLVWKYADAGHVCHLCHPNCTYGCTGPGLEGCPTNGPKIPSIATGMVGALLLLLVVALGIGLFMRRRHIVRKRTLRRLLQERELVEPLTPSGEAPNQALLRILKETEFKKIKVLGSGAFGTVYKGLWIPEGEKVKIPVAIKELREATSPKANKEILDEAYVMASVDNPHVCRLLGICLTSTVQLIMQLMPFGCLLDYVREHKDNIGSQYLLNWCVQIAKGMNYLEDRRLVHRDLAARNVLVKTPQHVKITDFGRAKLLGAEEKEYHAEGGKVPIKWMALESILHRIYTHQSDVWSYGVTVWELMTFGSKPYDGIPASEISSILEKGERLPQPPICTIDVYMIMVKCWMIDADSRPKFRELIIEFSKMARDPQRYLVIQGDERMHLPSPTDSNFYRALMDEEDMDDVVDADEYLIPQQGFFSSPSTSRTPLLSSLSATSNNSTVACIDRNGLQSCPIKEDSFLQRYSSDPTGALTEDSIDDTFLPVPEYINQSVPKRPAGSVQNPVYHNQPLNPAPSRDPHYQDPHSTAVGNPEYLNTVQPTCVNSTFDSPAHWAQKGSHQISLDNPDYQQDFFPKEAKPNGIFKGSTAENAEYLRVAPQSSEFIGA

[5] = target: T1, Epidermal growth factor receptor (Homo sapiens, UniProt P00533); assay: Inhibition of EGFR in human NCI-H1975 cells assessed as reduction in EGFR phosphorylation at Tyr-1068 residues after 48 hrs by Western blot analysis; type: cell-based; conditions: dose 0.5-5 µM
T1 sequence (P00533 whole entry): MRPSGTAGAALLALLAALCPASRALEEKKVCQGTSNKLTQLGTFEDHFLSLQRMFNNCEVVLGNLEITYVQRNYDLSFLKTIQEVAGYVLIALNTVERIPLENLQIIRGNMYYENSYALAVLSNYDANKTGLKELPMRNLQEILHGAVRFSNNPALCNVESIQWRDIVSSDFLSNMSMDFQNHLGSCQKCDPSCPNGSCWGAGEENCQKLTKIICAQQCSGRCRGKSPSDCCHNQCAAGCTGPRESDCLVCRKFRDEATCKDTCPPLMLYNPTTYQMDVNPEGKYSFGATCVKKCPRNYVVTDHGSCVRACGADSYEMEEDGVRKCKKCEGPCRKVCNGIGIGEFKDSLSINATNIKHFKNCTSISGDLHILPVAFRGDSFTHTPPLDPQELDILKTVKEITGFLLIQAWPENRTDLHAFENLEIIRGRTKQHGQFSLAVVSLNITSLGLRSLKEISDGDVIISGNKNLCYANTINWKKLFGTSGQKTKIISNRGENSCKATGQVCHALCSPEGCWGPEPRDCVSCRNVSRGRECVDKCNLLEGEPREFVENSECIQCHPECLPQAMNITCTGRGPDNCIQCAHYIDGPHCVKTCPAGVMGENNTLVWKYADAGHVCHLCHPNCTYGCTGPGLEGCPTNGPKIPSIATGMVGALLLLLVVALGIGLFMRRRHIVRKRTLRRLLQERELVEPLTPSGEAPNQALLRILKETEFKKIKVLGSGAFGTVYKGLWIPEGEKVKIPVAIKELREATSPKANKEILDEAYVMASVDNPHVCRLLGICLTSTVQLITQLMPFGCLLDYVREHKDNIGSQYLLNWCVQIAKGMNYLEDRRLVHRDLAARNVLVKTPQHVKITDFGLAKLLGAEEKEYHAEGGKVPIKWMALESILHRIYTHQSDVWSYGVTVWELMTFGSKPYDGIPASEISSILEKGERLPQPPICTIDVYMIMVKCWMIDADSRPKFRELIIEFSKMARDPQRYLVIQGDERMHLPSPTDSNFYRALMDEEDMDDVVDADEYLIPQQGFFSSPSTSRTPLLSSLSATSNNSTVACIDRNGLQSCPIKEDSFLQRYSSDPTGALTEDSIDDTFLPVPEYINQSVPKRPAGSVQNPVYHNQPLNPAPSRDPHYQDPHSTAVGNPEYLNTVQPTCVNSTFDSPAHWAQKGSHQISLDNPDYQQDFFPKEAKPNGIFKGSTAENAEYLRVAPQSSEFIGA
Method in brief: (§1)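 Cells were treated with compound for 48 h and lysed on ice for 30 min in RIPA buffer with protease and phosphatase inhibitors. Lysates were cleared at 14000 g, 4 °C, and protein quantified by BCA. Samples were boiled in loading buffer, run on 10–12% SDS-PAGE and transferred to PVDF. Membranes were blocked 2 h, incubated in primary antibody overnight at 4 °C, then in secondary antibody 2 h at room temperature.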

[6] = target: T2, Histone deacetylase (Homo sapiens) (UniProt Q13547+O15379+Q9UBN7+Q92769+Q9UQL6+Q8WUI4+Q9BY41+Q96DB2+P56524+Q9UKV0+Q969S8); assay: Inhibition of HDAC in human A431 cells assessed as increase in histone H3 acetylation at 0.5 to 5 uM after 48 hrs by Western blot analysis; type: cell-based; conditions: A-431, dose 0.5-5 µM; method in brief: as §1
[7] = Antiproliferative activity against human NCI-H820 cells incubated for 72 hrs by MTT assay; type: functional, cell-based; conditions: NCI-H820, 72 h
[8] = tested on: NCI-H1975; assay: Induction of apoptosis in human NCI-H1975 cells assessed as increase in cleaved-caspase 8 level at 0.5 to 5 uM after 48 hrs by Western blot analysis; type: functional, cell-based; conditions: dose 0.5-5 µM; method in brief: as §1
[9] = tested on: A549; assay: Antiproliferative activity against human A549 cells incubated for 72 hrs by MTT assay; type: functional, cell-based; conditions: A549, 72 h
[10] = tested on: NCI-H1975; assay: Induction of apoptosis in human NCI-H1975 cells assessed as viable cells at 5 uM incubated for 48 hrs by propidium iodide and annexin-V FITC staining based flow cytometry (Rvb =88.95% ); type: functional; conditions: read-out: Activity
[11] = target: T1, Epidermal growth factor receptor; assay: Inhibition of EGFR in human A431 cells assessed as reduction in EGFR phosphorylation at Tyr-1068 residues at 0.5 to 5 uM after 48 hrs by Western blot analysis; type: cell-based; conditions: A-431, dose 0.5-5 µM; method in brief: as §1
[12] = tested on: NCI-H1975; assay: Induction of apoptosis in human NCI-H1975 cells assessed as viable cells at 2.5 uM incubated for 48 hrs by propidium iodide and annexin-V FITC staining based flow cytometry (Rvb =88.95% ); type: functional; conditions: read-out: Activity
[13] = target: T2, Histone deacetylase (Homo sapiens); assay: Inhibition of HDAC in human NCI-H1975 cells assessed as increase in histone H3 acetylation after 48 hrs by Western blot analysis; type: cell-based; conditions: dose 0.5-5 µM; method in brief: as §1
[14] = tested on: FHC; assay: Cytotoxicity against human FHC cells assessed as reduction of cell viability incubated for 72 hrs by MTT assay; type: ADME, cell-based
[15] = target: T1, Epidermal growth factor receptor; assay: Inhibition of EGFR in human A431 cells assessed as reduction in EGFR phosphorylation at Tyr-1173 residues at 0.5 to 5 uM after 48 hrs by Western blot analysis; type: cell-based; conditions: A-431, dose 0.5-5 µM; method in brief: as §1
[16] = tested on: NCI-H1975; assay: Antiinvasive activity against human NCI-H1975 cells measured after 72 hrs by crystal violet dye-based transwell assay; type: functional, cell-based; conditions: dose 0.5-5 µM
Method in brief: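 NCI-H1975 cells, 1 × 10⁴/well, seeded in serum-free medium in the upper chamber of a transwell insert. The lower chamber held 10% FBS medium with compound at the indicated dilutions, for 72 h. Non-invading cells were swabbed off. Cells on the membrane underside were fixed in 10% buffered formalin for 1 h, stained with crystal violet for 1 h, and imaged in three random fields.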

[17] = tested on: NCI-H1975; assay: Induction of apoptosis in human NCI-H1975 cells assessed as late apoptotic cells at 0.5 uM incubated for 48 hrs by propidium iodide and annexin-V FITC staining based flow cytometry (Rvb =4.20 %); type: functional
[18] = tested on: NCI-H1975; assay: Induction of apoptosis in human NCI-H1975 cells assessed as increase in cleaved-PARP level at 0.5 to 5 uM after 48 hrs by Western blot analysis; type: functional, cell-based; conditions: dose 0.5-5 µM; method in brief: as §1
[19] = tested on: NCI-H1975; assay: Cytotoxicity against human NCI-H1975 cells assessed as inhibition of colony formation incubated for 7 days by crystal violet based colony formation assay; type: functional, cell-based; conditions: dose 0.5-5 µM, time 7.0 day
Method in brief: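 NCI-H1975 cells, 1 × 10⁴/well, were seeded in 6-well plates and cultured 12 h. They were then treated with compound for 7 days. Colonies were fixed in 10% buffered formalin for 1 h and stained with crystal violet for 1 h.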

[20] = tested on: NCI-H1975; assay: Antiproliferative activity against human NCI-H1975 cells incubated for 72 hrs by MTT assay; type: functional, cell-based; conditions: NCI-H1975, 72 h
[21] = tested on: NCI-H1975; assay: Induction of apoptosis in human NCI-H1975 cells assessed as necrotic cells at 2.5 uM incubated for 48 hrs by propidium iodide and annexin-V FITC staining based flow cytometry (Rvb =0.18% ); type: functional
[22] = tested on: NCI-H1975; assay: Induction of apoptosis in human NCI-H1975 cells assessed as early apoptotic cells at 0.5 uM incubated for 48 hrs by propidium iodide and annexin-V FITC staining based flow cytometry (reference value: 6.67 %); type: functional
[23] = tested on: NCI-H1975; assay: Induction of apoptosis in human NCI-H1975 cells assessed as necrotic cells at 5 uM incubated for 48 hrs by propidium iodide and annexin-V FITC staining based flow cytometry (Rvb =0.18% ); type: functional
[24] = tested on: NCI-H1975; assay: Induction of apoptosis in human NCI-H1975 cells assessed as viable cells at 0.5 uM incubated for 48 hrs by propidium iodide and annexin-V FITC staining based flow cytometry (Rvb =88.95% ); type: functional; conditions: read-out: Activity
[25] = tested on: NCI-H1975; assay: Induction of apoptosis in human NCI-H1975 cells assessed as early apoptotic cells at 2.5 uM incubated for 48 hrs by propidium iodide and annexin-V FITC staining based flow cytometry (reference value: 6.67 %); type: functional
[26] = tested on: NCI-H1975; assay: Induction of apoptosis in human NCI-H1975 cells assessed as increase in cleaved-caspase 7 level at 0.5 to 5 uM after 48 hrs by Western blot analysis; type: functional, cell-based; conditions: dose 0.5-5 µM; method in brief: as §1
[27] = cells; type: cell-based; conditions: BaF3, 72 h
[28] = tested on: NCI-H1975; assay: Induction of apoptosis in human NCI-H1975 cells assessed as late apoptotic cells at 2.5 uM incubated for 48 hrs by propidium iodide and annexin-V FITC staining based flow cytometry (Rvb =4.20 %); type: functional
[29] = tested on: NCI-H1975; assay: Down regulation of AKT protein expression in human NCI-H1975 cells at 0.5 to 5 uM after 48 hrs by Western blot analysis; type: functional, cell-based; conditions: dose 0.5-5 µM; method in brief: as §1
[30] = tested on: NCI-H1975; assay: Induction of apoptosis in human NCI-H1975 cells assessed as late apoptotic cells at 5 uM incubated for 48 hrs by propidium iodide and annexin-V FITC staining based flow cytometry (Rvb =4.20 %); type: functional
[31] = target: T2, Histone deacetylase (Homo sapiens); assay: Inhibition of HDAC in human NCI-H1975 cells assessed as increase in histone H3 acetylation at 2.5 uM after 1 to 12 hrs by Western blot analysis; type: cell-based; conditions: time lower 1.0 hrs, time upper […]

IC50 [1]: 20.7 µM
IC50 [3]: 0.0011 µM
IC50 [4]: 0.0015 µM
inhibition [5]: Dose-dependent effect
inhibition [6]: Active
IC50 [9]: > 50 µM
inhibition [11]: Active
inhibition [13]: Dose-dependent effect
inhibition [15]: Active
IC50 [20]: 1.82 µM
IC50 [27]: 7.61 µM
inhibition [31]: Active
SMILES: C=CC(=O)Nc1cc2c(Nc3ccc(F)c(Cl)c3)ncnc2cc1OCc1cn(CCCC(=O)NO)nn1
IC50 [2]: > 25 µM
IC50 [7]: 1.75 µM
Activity [8]: Active
viability at 5 µM [10]: 46.1%
viability at 2.5 µM [12]: 54%
IC50 [14]: > 25 µM
Activity [16]: Dose-dependent effect
Activity [17]: 13.07%
Activity [18]: Active
inhibition [19]: Dose-dependent effect
Activity [21]: 0.36%
Activity [22]: 24.28%
Activity [23]: 0.57%
viability at 0.5 µM [24]: 62.6%
Activity [25]: 31.38%
Activity [26]: Active
Activity [28]: 14.3%
Activity [29]: Active
Activity [30]: 18.07%
